From article PMC10023369 (ACS chemical biology, 2023)
Where two headings read alike, the source gives them in different places. Where a SMILES comes first, the peptide text is derived from it. The star is where a group is joined. Cbz = O=C(OCc1ccccc1)*

Experiments:
[1] = test system: triple negative breast cancer (TNBC) cells; conditions: cited from earlier work
tumor growth = conditions: once daily intraperitoneal administration, 150 mg/kg; cited from earlier work
DB cells [2] = test: DB cell proliferation analysis; assay type: cell-based, human; conditions: for Reduction of cell growth compared to DMSO: 0.5 μM, 12 days
Method in brief: (§1)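 DB cells in RPMI 1640 with 10% FBS (37 °C, 5% CO₂), seeded at 100K cells/mL in 12-well plates. Dosed with 0.01–10 μM or 0.5 μM test compound, or DMSO. Every 3 days, media exchanged, cells split back to seeding density and re-dosed, for up to 12 days. Trypan blue automated counts gave cells/mL and % viability. % proliferation relative to DMSO at each time point; EC50 from four-parameter log(inhibitor) fit.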

H3K27me3 = H3K27me3 levels by western blot in DB cells; assay type: cell-based, human; conditions: 3 μM for 96 hr
Method in brief: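 H3K27me3 by western blot: DB cells seeded at 50,000 cells/well and treated with 3 μM test compound or DMSO for 96 hr. PBS-washed cells lysed in Cytobuster with protease inhibitors and benzonase. Samples boiled with reducing Laemmli buffer, separated on 4–15% gels, transferred to PVDF. Densitometry normalized to GAPDH and expressed relative to DMSO.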

EED = EED (Homo sapiens, UniProt O75530); test: EED degradation by western blot in DB cells; assay type: cell-based
Method in brief: (§2)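 DB cells seeded at 800,000 cells/well and dosed from DMSO stock for 24 hr; dose–response 0.01–3 μM. Cells washed with PBS and lysed in Cytobuster with protease inhibitors and benzonase. Normalized lysate boiled with reducing Laemmli buffer, run on 4–15% gels, blotted to PVDF, detected by fluorescence or ECL. Band densitometry normalized to GAPDH, then to DMSO, gave % degradation; EED quantified from lower ~55 kDa band. DC50 from three-parameter fit; Dmax = % degradation at 3 μM, 24 hr.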

EZH2^WT/EZH2^Y641N [3] = test: EZH2 degradation by western blot in DB cells; assay type: cell-based, human; conditions: % degradation at 3 μM after 24 hr
Method in brief: as §2

Caco-2 = Caco-2 permeability assay; assay type: in vitro ADME
SUZ12 = SUZ12 degradation by western blot in DB cells; assay type: cell-based, human; conditions: % degradation at 3 μM after 24 hr
Method in brief: as §2

His-tagged EED = His-tagged EED (Homo sapiens, UniProt O75530); test: EED binding TR-FRET assay; conditions: result in words
Method in brief: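 EED binding by TR-FRET displacement of a biotinylated EED ligand (15 nM). Mix held EED-6xHis (15 nM), ULight anti-6xHis antibody (10 nM) and Eu-W1024 streptavidin (2 nM). Test compounds run as 10-point dose–response, top final concentration 10 μM. IC50 from three biological replicates ± standard deviation.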

DB cells [4] = test: DB cell viability; assay type: cell-based, human; conditions: 12 days, top concentrations tested (5 – 10 μM)
Method in brief: as §1

[5] = molecular target: biotinylated EED and His-VHL (Homo sapiens, UniProt O75530+P40337); test: TR-FRET ternary complex formation assay; assay type: binding; conditions: EED-biotin and His-VHL, dose response up to 10 μM
Method in brief: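 Ternary complex TR-FRET: biotinylated EED (residues 1–441, 160 nM) and His-VHL (residues 1–154, 320 nM) with Eu-streptavidin (2 nM) and ULight anti-6xHis (100 nM). Buffer: 20 mM Tris pH 7.5, 150 mM NaCl, Tween 20, 2 mM DTT, 1% DMSO. 10-point three-fold series from 10 μM; 4 h in dark. Read 665/615 ratio (320 nm excitation), minus no-compound wells. Technical triplicates; two independent experiments, standard error.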

[6] = molecular target: PRC2 components EED and EZH2^WT/EZH2^Y641N (Homo sapiens, UniProt O75530+P40337); test: Degradation of PRC2 components by western blot in DB cells; assay type: cell-based; conditions: for Degradation of EED and EZH2^WT/EZH2^Y641N at 96 hr: DB cells, 3 μM for 96 hr
EZH2^WT/EZH2^Y641N [7] = conditions: read-out: EZH2^WT/EZH2^Y641N DC50; DB cells; cited from earlier work
[8] = Solubility observed in ternary complex assay; assay type: physicochemical; conditions: above 10 μM in ternary complex assay

Chain of biotinylated EED and His-VHL (O75530 whole entry, the tested form may be a part): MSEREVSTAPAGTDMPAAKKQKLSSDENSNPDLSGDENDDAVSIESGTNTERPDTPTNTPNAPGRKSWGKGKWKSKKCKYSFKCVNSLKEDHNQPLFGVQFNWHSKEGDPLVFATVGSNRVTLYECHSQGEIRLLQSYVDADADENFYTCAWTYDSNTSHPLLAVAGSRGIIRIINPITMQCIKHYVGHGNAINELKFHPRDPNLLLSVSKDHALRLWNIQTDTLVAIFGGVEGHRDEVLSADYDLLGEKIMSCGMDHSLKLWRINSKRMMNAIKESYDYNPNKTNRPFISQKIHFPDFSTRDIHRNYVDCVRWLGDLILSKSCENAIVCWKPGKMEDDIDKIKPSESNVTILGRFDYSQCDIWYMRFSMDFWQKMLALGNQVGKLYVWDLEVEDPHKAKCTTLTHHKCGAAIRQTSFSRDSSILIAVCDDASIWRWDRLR
Chain of biotinylated EED and His-VHL (P40337 1-154): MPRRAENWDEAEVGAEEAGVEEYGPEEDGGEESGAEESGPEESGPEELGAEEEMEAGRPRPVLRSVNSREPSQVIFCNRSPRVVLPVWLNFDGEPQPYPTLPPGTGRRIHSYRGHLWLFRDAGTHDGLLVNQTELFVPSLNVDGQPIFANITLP
Chain of EED (O75530 whole entry): as the sequence (O75530 whole entry, the tested form may be a part) above
Chain of His-tagged EED (O75530 whole entry): as the sequence (O75530 whole entry, the tested form may be a part) above

Cc1cc(C)c(CNC(=O)c2cc(-c3ccc(N4CCN(CCNC(=O)CC56CC7CC(CC(C7)C5)C6)CC4)nc3)cc3c2cnn3C(C)C)c(=O)[nH]1 [MS1943]
Anti-proliferative effect in TNBC cells [1]: anti-proliferative
Tumor growth in vivo (tumor growth): suppresses tumor growth in vivo

CCCc1cc(C)[nH]c(=O)c1CNC(=O)c1cc(-c2ccc(N3CCN(C(C)C)CC3)nc2)cc2c1cnn2C(C)C [UNC1999]
Reduction of cell growth compared to DMSO (DB cells [2]): 28%
Decrease in H3K27me3 levels (H3K27me3): 76%

Cc1ncsc1-c1ccc(CNC(=O)[C@@H]2C[C@@H](O)CN2C(=O)[C@@H](NC(=O)C2CC(NC(=O)c3ccc(-c4cnc(NCc5ccco5)n5cnnc45)cc3)C2)C(C)(C)C)cc1 (stereo partly drawn) [UNC7700]
EED Dmax (EED; % degradation at 3 μM after 24 hr): 84%
DC50 (EED; read-out: EED DC50, 24 hr, dose response 0.01–3 μM, western blot): 111 nM
Reduction of cell growth compared to DMSO (DB cells [2]): 46%
EC50 (DB cells [2]; read-out: Proliferation EC50 after 9 days, 0.01 – 10 μM, 9 days): 2600 ± 1900 nM
EC50 (DB cells [2]; read-out: Proliferation EC50 after 12 days, 0.01 – 10 μM, 12 days): 790 ± 530 nM
EZH2^WT/EZH2^Y641N Dmax (EZH2^WT/EZH2^Y641N [3]): 86%
Caco-2 permeability (Caco-2): below the limit of detection of the assay
Percent recovery in Caco-2 assay (Caco-2; from the donor compartment, cell lysate, and assay well): 79–106%
SUZ12 Dmax (SUZ12): 44%
EED binding (TR-FRET IC50) (His-tagged EED): equally potent binders of EED
Decrease in H3K27me3 levels (H3K27me3): 85%
Loss in cell viability (DB cells [4]): ~30%
PROTAC concentration at maximum peak height of ternary complex TR-FRET signal [5]: around 1 μM
Ternary complex TR-FRET signal, in words [5]: much weaker compared to UNC6852
Degradation of EED and EZH2^WT/EZH2^Y641N at 96 hr [6]: complete degradation of EED and EZH2^WT/EZH2^Y641N

CS(=O)(=O)c1ccc(-c2cnc(NCc3ccco3)n3cnnc23)cc1 [EED226]
Reduction of cell growth compared to DMSO (DB cells [2]): 24%
Decrease in H3K27me3 levels (H3K27me3): 63%

Cc1ncsc1-c1ccc(CNC(=O)[C@@H]2C[C@@H](O)CN2C(=O)[C@@H](NC(=O)CCCNC(=O)c2ccc(-c3cnc(NCc4ccco4)n4cnnc34)cc2)C(C)(C)C)cc1 [UNC6852]
Reduction of cell growth compared to DMSO (DB cells [2]): 8%
DC50 (EZH2^WT/EZH2^Y641N [7]): 670 ± 240 nM
Solubility [8]: poor solubility observed above this concentration
Decrease in H3K27me3 levels, in words (H3K27me3): only a small decrease in H3K27me3 levels
PROTAC concentration at maximum peak height of ternary complex TR-FRET signal [5]: around 1 μM
Ternary complex TR-FRET signal, in words [5]: signs of a bell-shaped curve
Degradation of EED and EZH2^WT/EZH2^Y641N at 96 hr [6]: substantial degradation of EED and EZH2^WT/EZH2^Y641N

CC(C)C[C@@H](C=O)NC(=O)[C@H](CC(C)C)NC(=O)[C@H](CC(C)C)NC(=O)OCc1ccccc1 [MG132] (Cbz-Leu-Leu-Leu-aldehyde)
Effect of proteasome inhibitor pretreatment on UNC7700 mediated PRC2 degradation ([6]; added prior to UNC7700 cell treatment): blocks PRC2 degradation

Cc1ncsc1-c1ccc(CNC(=O)[C@H]2C[C@@H](O)CN2C(=O)[C@@H](NC(=O)CCCNC(=O)c2ccc(-c3cnc(NCc4ccco4)n4cnnc34)cc2)C(C)(C)C)cc1 [UNC7043]
Ternary complex TR-FRET signal, in words [5]: do not show any increase in FRET signal
